# Screening results as filed in PubChem.
# aDG glyco up: alpha-DG glycosylation activation | actives 0.22% (n = 360,000) | activation, % at 10 µM | Pro5-aDG cells, alpha-DG glycosylation AlphaScreen (IIH6); 0% Pro5, 100% B10-LARGE cell signal;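 active = activation of at least 8% versus controls, or a plate z-score of at least 8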;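 note: Pro5 are CHO cells carrying HIG-tagged alpha-DG that lacks glycosylation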
# CSN deneddyl inh: CSN deneddylation inhibition | Q92905 | Purified CSN, SCF-Nedd8-OG deneddylation, fluorescence polarization | inhibition, % at 12.5 µM | actives 0.38% (n = 360,000) | AID 651999;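 active = pattern-corrected inhibition above about 35%, with an unprinted fluorescence ratio check between 0.5 and 1.5, limit read from the data, passing the limit was not always enough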;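 note: 0% = enzyme with substrate and 100% = substrate without enzyme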
# Target sequence (Q92905 whole entry, looked up, one chain of several): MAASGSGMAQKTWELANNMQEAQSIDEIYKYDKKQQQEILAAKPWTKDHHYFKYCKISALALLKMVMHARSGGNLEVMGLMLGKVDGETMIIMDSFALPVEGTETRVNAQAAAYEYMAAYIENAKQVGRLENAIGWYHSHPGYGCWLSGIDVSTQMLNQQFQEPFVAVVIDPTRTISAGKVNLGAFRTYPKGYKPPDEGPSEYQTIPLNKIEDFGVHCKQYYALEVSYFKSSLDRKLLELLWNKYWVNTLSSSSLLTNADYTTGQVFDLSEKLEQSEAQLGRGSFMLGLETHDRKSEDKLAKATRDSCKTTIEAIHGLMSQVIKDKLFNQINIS
#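 Detection – fluorescence polarization · System – HEK293T-derived human Csn5 enzyme · Controls – substrate-only high control, full reaction low control · Timing – 90 min, room temperature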
# Rev-erbA mod: modulators of human Rev-erb alpha DNA binding; actives 0.79% (n = 370,000); Rev-erbα–FITC-DNA binding, fluorescence polarization, 90 min; activity, % at 10 µM;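 active = activity above about 14%, limit read from the data; passing the limit was not always enough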;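 note: 0% = DMSO wells with 35 nM protein and 100% = DMSO wells with 750 nM protein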
# HNF4A DNA FP: change in binding of human HNF4 alpha to DNA. P41235. HNF4a-FITC DNA binding, fluorescence polarization, 1 h. activity change, % at 10 µM. actives 0.3% (n = 360,000). AID 1224865; in the data active = activity change above about 30%, passing the limit was not always enough
# Rev-erbA confirm: Rev-erb alpha (human) modulation, hit confirmation; shares compounds with Rev-erbA mod; Rev-erb alpha FITC-DNA binding, fluorescence polarization, 90 min; activation, % at 25 µM; actives 61% (n = 3,000);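 active = activation at or above a set limit, or at least 3 SD above the negative control mean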;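 note: 0% = 35 nM protein with DMSO and 100% = 750 nM protein high control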
# RORg DNA counter: counter-screen for Rev-erb alpha modulators: RORgamma DNA binding; shares compounds with Rev-erbA mod; purified RORgamma protein-FITC-DNA binding, fluorescence polarization; IC50, µM; actives 8% (n = 910);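 active = Compounds whose fitted half-maximal concentration for disrupting protein-DNA binding is below 10 micromolar; the record names Rev-erb in its text, so the target is in doubt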
# Active calls of the source: *; i = inactive; · = no result shown. This is a sample that favours compounds with a hit; in the whole collection about 1.5% have one here.
SMILES,aDG glyco up,CSN deneddyl inh,Rev-erbA mod,HNF4A DNA FP,Rev-erbA confirm,others
O=C(Nc1nc(-c2ccccc2)c(C(=O)c2ccccc2)s1)c1ccc(S(=O)(=O)N2CCCCC2)cc1,0,-3,23*,-3,85*,RORg DNA counter=i
CN1CCN(S(=O)(=O)c2cccc(C(=O)Nc3nc(-c4ccccc4)cs3)c2)CC1,0,-5,1,0,·,
S=c1[nH]ncn2c1cc1oc3ccccc3c12,0,-4,34*,3,20*,
Cc1ccc(-c2c(C#N)c(N)n(-c3ccc(Cl)cc3)c(=O)c2C#N)cc1,0,1,38*,-1,29*,RORg DNA counter=>40
Cc1ccccc1NC(=O)CSc1nc2cc3c(cc2cc1C)CCC3,0,3,102*,3,23*,
CC(=O)c1sc(NC(=O)c2ccc(F)c(F)c2)nc1C,0,5,1,0,·,
Cc1sc2nc(CN3CCOCC3)[nH]c(=O)c2c1-c1ccccc1,0,3,-4,1,·,
O=C(Nc1nnc(SCc2ccccc2)s1)c1cc2c(s1)CCCC2,0,1,52*,-4,34*,RORg DNA counter=i
Clc1ccc(-c2nc3ccc(Br)cn3c2Cc2cccc(Cl)c2)cc1,0,6,25*,3,19*,
O=c1ccc(-c2ccc(S(=O)(=O)Nc3ccc(F)cc3)s2)n[nH]1,0,0,-3,0,·,
CCOC(=O)/C(=C\C=C1/Sc2ccccc2N1CC)C(C)=O,0,77,27*,180,6,
COc1ccc(C2C(C(=O)Nc3ccc(F)cc3F)CCC(=O)N2c2ccc(OC)cc2)cc1 (stereo not drawn),·,·,-6,·,·,
N#CCC[C@@H]1CC[C@]2(CCCN(C(=O)c3ccco3)C2)O1,·,·,1,·,·,
Cc1ccccc1CS(=O)(=O)Cc1ccc(C(=O)Nc2cccc(Cl)c2F)o1,·,·,5,·,·,
CCc1cc2ccc(OC)cc2nc1SCC(=O)Nc1cc(C)on1,0,-1,75*,-2,57*,RORg DNA counter=>40
Cc1cc(NC(=O)c2cc(-c3ccc(O)cc3)on2)no1,0,-2,-1,3,·,
N#CC(C(=O)Nc1ccccc1)=C1Nc2ccccc2N1,0,2,7,-3,·,
Cc1c[nH]c2cccc(-c3ccc4c(c3)OCO4)c12,·,·,5,·,·,
CCOc1ncccc1C(=O)Nc1cc(S(=O)(=O)N2CCCCC2)ccc1Cl,0,0,23*,0,11*,
Cc1cccc(C)c1NC(=O)C1CCCN1S(=O)(=O)c1cccc2cccnc12 (stereo not drawn),·,·,-2,·,·,
COc1ccc(C2=NN(C(=O)CSc3nc(=O)n4cc(C)ccc4n3)C(c3ccc(C)cc3)C2)cc1 (stereo not drawn),0,1,57*,5,20*,
CCc1ccc(-c2nc(NC(=O)c3ccc(OCC(=O)Nc4ccc(F)cc4)c(OC)c3)sc2C)cc1,0,0,113*,1,66*,RORg DNA counter=>40
O=c1ccc(-c2ccc(S(=O)(=O)N3CCN(c4cccc(Cl)c4)CC3)o2)n[nH]1,0,2,76*,5,86*,RORg DNA counter=i
O=C(CSc1nc2c(c(C(F)(F)F)n1)CCc1ccccc1-2)NCc1ccccc1,0,0,97*,2,40*,RORg DNA counter=i
OCCc1ccc(O)c(-n2nc3ccccc3n2)c1,0,6,2,1,·,
SMILES,aDG glyco up,CSN deneddyl inh,Rev-erbA mod,HNF4A DNA FP,Rev-erbA confirm,others
COc1ccc(S[C@]2(C(=O)N3CCOCC3)CC(=O)N(C(=O)C3CC3)[C@@H]2c2ccc(OC)cc2)cc1,·,·,-6,·,·,
COC(=O)c1c(-c2cccnc2)csc1NC(=O)c1ccc2c(c1)OCO2,0,10,20*,14,-8,
COc1ccccc1N=Nc1nc(-c2ccccc2)c(-c2ccccc2)[nH]1,0,7,35*,19,41*,RORg DNA counter=1.1*
Oc1ccc(N=Nc2ccccc2C(F)(F)F)c2cccnc12,0,2,23*,-6,5,
O=C(Cn1nc2sc3ccccc3n2c(=O)c1=O)c1cccs1,0,-1,4,-1,·,
CCCCn1c(SCC(=O)Nc2ccc(NC(C)=O)cc2)nc2ccccc2c1=O,0,-1,8,-7,·,
CN1C2=C(C#N)C(c3ccccc3)(C(F)(F)F)NC(=O)N2c2ccccc21 (stereo not drawn),0,-1,5,8,·,
CCN(CC)c1ccc(/C=C(/C#N)c2nc3ccccc3[nH]2)c(OC(C)C)c1,0,-65,39*,53,46*,RORg DNA counter=>40
CCOC(=O)c1sc2nc(C)nc(NCCc3ccc(S(N)(=O)=O)cc3)c2c1C,0,5,40*,1,16,
O=C(COc1ccccc1)Nc1nc2cc3c(cc2s1)OCO3,0,4,41*,0,15,
CCc1nnc(NC(=O)CSc2ncnc3c2oc2ccccc23)s1,0,6,98*,16,21*,
COc1cc(C(=O)Nc2sc3c(c2C(=O)NCc2ccco2)CCCC3)cc(OC)c1OC,0,-1,27*,-3,3,
O=C(c1ccc(F)cc1)c1ccc(-c2ccc(F)cc2)nc1,0,-5,28*,-3,12,
CC(C)Cn1c(N)c(C(=O)COC(=O)c2cc(C(F)(F)F)nc3c(C(F)(F)F)cccc23)c(=O)n(C)c1=O,·,·,46*,·,21*,
O=C(Nc1cc(-c2nc3ccccc3s2)ccc1Cl)c1ccc2c(c1)OCO2,0,-2,28*,0,1,
COc1ccc(C(=O)N2CCCC(CCC(=O)NCc3ccc(F)c(F)c3)C2)o1 (stereo not drawn),0,-2,15*,-3,-2,
CCOC(=O)c1c(-c2ccc(F)cc2)csc1NC(=O)CN1C(=O)NC2(CCCCC2C)C1=O (stereo not drawn),0,2,21*,0,10,
CCc1cc2ccccc2nc1SCC(=O)Nc1cc(C)on1,0,4,16,1,·,
CCc1cc2cc(C(=O)Nc3ccc(C)cc3)sc2s1,1,-1,45*,-3,17*,
CC(C)N1CCCCC(NC(=O)c2ccc(F)cc2)C1=O (stereo not drawn),·,·,10,·,·,
Cc1ccc(-c2nc3ncccn3c2NC(=O)Nc2ccc(F)cc2)cc1,·,·,-1,·,·,
CC(C)C[C@H]1COc2cc(Br)ccc2S(=O)(=O)N1Cc1cn(Cc2ccc(F)cc2)nn1,·,·,4,·,·,
Cn1nc(C(=O)Nc2ccc(Br)cc2)cc1C(=O)Nc1ccc(Br)cc1,0,4,13*,0,6,
Cc1cc(C)cc(-c2c(C(=O)c3ccc(Br)cc3)[nH]c(N)c2C(=O)NCc2ccc(Cl)cc2)c1,·,·,5,·,·,
